The values below come from the array DNA melting data of Ke et al. (doi:10.1101/2024.01.08.574731).

Series [1] in a line: folding enthalpy; higher = less favourable; fluorescence melt of hairpins on a sequencing array, two-state fit. Conditions: sodium 0.088 M. The gist of the method:
(§1)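 Cy3 signals were normalised both to pre-quench Cy3 and to control constructs. They came from library hairpins carrying annealed Cy3 and quencher oligos on a sequenced MiSeq flow cell, imaged in 50 mM Na-HEPES pH 8.0, 25 mM NaCl, in 2.5 °C steps up to 60 °C. Bootstrapped two-state fits gave melting temperature and folding enthalpy, and four replicates were combined by inverse variance. Fitted temperatures were then raised by 9.35 °C to match UV melts.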

The nature of series [2]: melting temperature; fluorescence melt of hairpins on a sequencing array, two-state fit, raised by 9.35 °C to match UV melts. Conditions: sodium 0.088 M. The gist of the method:
as §1

Turning to GATCACGGCTGTGATC ((((((....)))))), the folding enthalpy in series [1] was -44.5 kcal/mol. For the same sequence, the Tm in series [2] came out at 62.3 °C.
The matching figures for GATCACGGGCGTGATC ((((((....)))))): -40.4 kcal/mol and 57.8 °C.
The matching figures for GATCACGGGGGTGATC ((((((....)))))): -36.7 kcal/mol and 56.8 °C.
The matching figures for GATCACGTCTGTGATC ((((((....)))))): -37.7 kcal/mol and 59.5 °C.
As to GATCACGTTCGTGATC ((((((....)))))), in series [1], the folding enthalpy is -39.4 kcal/mol. Further, in series [2], the Tm is 62.6 °C.
In the case of GATCACTACAGTGATC ((((((....)))))), the folding enthalpy in series [1] is -40.5 kcal/mol. For the same sequence, in series [2], the Tm turned out to be 60.6 °C.
GATCACTACCGTGATC ((((((....)))))): the folding enthalpy in series [1] was -41.2 kcal/mol. Further, in series [2], the Tm was found to be 55.3 °C.
Take GATCACTAGTGTGATC ((((((....)))))): the folding enthalpy in series [1] was -37.6 kcal/mol. Also, the Tm in series [2] amounted to 55.1 °C.
With GATCACTATGTGATC ((((((...)))))), the folding enthalpy in series [1] is -38.8 kcal/mol. Also, the Tm in series [2] is 61.1 °C.
The like results for GATCACTCCGTGATC ((((((...)))))) were, in that order, -44 kcal/mol and 59.2 °C.
Regarding GATCACTCGTGTGATC ((((((....)))))), in series [1], the folding enthalpy is -37.1 kcal/mol. Moreover, in series [2], the Tm was 57.1 °C.
GATCACTGAGTGATC ((((((...)))))): in series [1], the folding enthalpy is -40.1 kcal/mol. Besides, in series [2], the Tm turned out to be 55.2 °C.
On to GATCACTGCGGTGATC ((((((....)))))), for which, in series [1], the folding enthalpy was -38 kcal/mol. For the same sequence, the Tm in series [2] was determined as 61.9 °C.
The like results for GATCACTGTGGTGATC ((((((....)))))) were, in that order, -45.6 kcal/mol and 59.4 °C.
The like results for GATCACTTGGTGATC ((((((...)))))) were, in that order, -37.5 kcal/mol and 59.1 °C.
The like results for GATCACTTTCGTGATC ((((((....)))))) were, in that order, -36.8 kcal/mol and 56.4 °C.
With GATCAGAAACCTGATC ((((((....)))))), in series [1], the folding enthalpy is -36.9 kcal/mol. Further, the Tm in series [2] came to 44.1 °C.
The matching figures for GATCAGAAATGATC (((((....))))): -22.5 kcal/mol and 41.1 °C.
Consider GATCAGAACCCTGATC ((((((....)))))), for which, in series [1], the folding enthalpy was -39.8 kcal/mol. Further, the Tm in series [2] turned out to be 47 °C.
As to GATCAGAACTCTGATC ((((((....)))))), the folding enthalpy in series [1] was -37.6 kcal/mol. Further, the Tm in series [2] was found to be 48.4 °C.
Turning to GATCAGAATCTGATC ((((((...)))))), in series [1], the folding enthalpy was -31.4 kcal/mol. Further, in series [2], the Tm was determined as 45.4 °C.
The like results for GATCAGAATGCTGATC ((((((....)))))) were, in that order, -28.1 kcal/mol and 47 °C.
On to GATCAGACCGCTGATC ((((((....)))))), for which the folding enthalpy in series [1] was -28.5 kcal/mol. In addition, the Tm in series [2] is 47.8 °C.
As for GATCAGACGGCTGATC ((((((....)))))), in series [1], the folding enthalpy was -52.4 kcal/mol. Further, in series [2], the Tm was 51.7 °C.
Turning to GATCAGAGACTGATC ((((((...)))))), the folding enthalpy in series [1] was -31.4 kcal/mol. Moreover, in series [2], the Tm amounted to 48 °C.
As to GATCAGAGATCTGATC ((((((....)))))), the folding enthalpy in series [1] was -24.3 kcal/mol. The Tm in series [2] was found to be 50.1 °C.
The matching figures for GATCAGAGGACTGATC ((((((....)))))): -32.8 kcal/mol and 46.9 °C.
GATCAGAGGTCTGATC ((((((....)))))): in series [1], the folding enthalpy was -30.6 kcal/mol. Moreover, in series [2], the Tm came out at 49.5 °C.
The matching figures for GATCAGAGTACTGATC ((((((....)))))): -37.4 kcal/mol and 49 °C.
As to GATCAGAGTCCTGATC ((((((....)))))), the folding enthalpy in series [1] was -38.2 kcal/mol. Further, in series [2], the Tm was determined as 47.6 °C.
Consider GATCAGATGCTGATC ((((((...)))))), for which the folding enthalpy in series [1] was -30.6 kcal/mol. Also, the Tm in series [2] was 49.4 °C.
The matching figures for GATCAGCAACTGATC ((((((...)))))): -33.8 kcal/mol and 45.6 °C.
For GATCAGCAATCTGATC ((((((....)))))), in series [1], the folding enthalpy is -32.5 kcal/mol. Also, the Tm in series [2] was determined as 47.2 °C.
The like results for GATCAGCACCCTGATC ((((((....)))))) were, in that order, -33.1 kcal/mol and 48.7 °C.
The matching figures for GATCAGCAGACTGATC ((((((....)))))): -42.5 kcal/mol and 50.3 °C.
The like results for GATCAGCATGCTGATC ((((((....)))))) were, in that order, -47.5 kcal/mol and 60.8 °C.
In the case of GATCAGCATTCTGATC ((((((....)))))), the folding enthalpy in series [1] is -39 kcal/mol. Besides, the Tm in series [2] is 48.8 °C.
For GATCAGCCCGCTGATC ((((((....)))))), the folding enthalpy in series [1] was -47.1 kcal/mol. In addition, the Tm in series [2] is 58.3 °C.
The like results for GATCAGCCTACTGATC ((((((....)))))) were, in that order, -35.2 kcal/mol and 49.9 °C.
The like results for GATCAGCCTCCTGATC ((((((....)))))) were, in that order, -34.4 kcal/mol and 49.1 °C.
The like results for GATCAGCGAGCTGATC ((((((....)))))) were, in that order, -44.7 kcal/mol and 61.4 °C.
As to GATCAGCGGTCTGATC ((((((....)))))), the folding enthalpy in series [1] was -32.1 kcal/mol. In addition, the Tm in series [2] stood at 49.9 °C.
The matching figures for GATCAGCGTCCTGATC ((((((....)))))): -32.4 kcal/mol and 49 °C.
For GATCAGGAAGCTGATC ((((((....)))))), the folding enthalpy in series [1] is -34.2 kcal/mol. Moreover, the Tm in series [2] was 53.9 °C.
The matching figures for GATCAGGAATCTGATC ((((((....)))))): -41.8 kcal/mol and 54.8 °C.
The like results for GATCAGGACCTGATC ((((((...)))))) were, in that order, -40.4 kcal/mol and 49.6 °C.
Regarding GATCAGGATTCTGATC ((((((....)))))), the folding enthalpy in series [1] is -38.6 kcal/mol. For the same sequence, the Tm in series [2] worked out at 49.8 °C.
The like results for GATCAGGCCTCTGATC ((((((....)))))) were, in that order, -49.2 kcal/mol and 52.1 °C.
The matching figures for GATCAGGGACTGATC ((((((...)))))): -39.5 kcal/mol and 59.6 °C.
Turning to GATCAGGGGCCTGATC ((((((....)))))), the folding enthalpy in series [1] was -33.1 kcal/mol. The Tm in series [2] amounted to 53 °C.
Regarding GATCAGGGTCCTGATC ((((((....)))))), the folding enthalpy in series [1] is -37.9 kcal/mol. The Tm in series [2] came to 52.7 °C.
The like results for GATCAGGGTGCTGATC ((((((....)))))) were, in that order, -31.2 kcal/mol and 51.5 °C.
On to GATCAGGTTCCTGATC ((((((....)))))), for which, in series [1], the folding enthalpy is -47.5 kcal/mol. The Tm in series [2] was 53.7 °C.
The like results for GATCAGGTTTCTGATC ((((((....)))))) were, in that order, -46.7 kcal/mol and 51.8 °C.
The matching figures for GATCAGTAAACTGATC ((((((....)))))): -37.4 kcal/mol and 50.8 °C.
Take GATCAGTAACTGATC ((((((...)))))): the folding enthalpy in series [1] is -37.8 kcal/mol. The Tm in series [2] was 47.9 °C.
Turning to GATCAGTAGCTGATC ((((((...)))))), the folding enthalpy in series [1] was -35.8 kcal/mol. In addition, in series [2], the Tm turned out to be 48.3 °C.
